Sampled rows, rich in hits. Any-hit rate of the full collection: about 3.5%.
rCAG binder: binders of r(CAG) RNA repeats, primary screen, biochemical, fluorescence. r(CAG) RNA repeat, TO-PRO-1 dye displacement fluorescence. AID 651821, 2012. hit rate 1.3% among 370,000. inhibition, % at 3 µM;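 active = inhibition above the plate cutoff, the mean of all test compounds on that plate plus 3 SD, cut at about 35% in these data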;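 note: higher means more dye released from RNA so lower well fluorescence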
HTRA1 inhibitor: HTRA1 serine protease inhibitors, primary screen, biochemical, fluorescence polarization, HTS. inhibition, % at 5.96 µM. Q92743. hit rate 0.5% among 340,000. recombinant HTRA1, FP-rhodamine activity-based probe; in the data active = inhibition above about 36%
Target sequence (Q92743 whole entry, looked up): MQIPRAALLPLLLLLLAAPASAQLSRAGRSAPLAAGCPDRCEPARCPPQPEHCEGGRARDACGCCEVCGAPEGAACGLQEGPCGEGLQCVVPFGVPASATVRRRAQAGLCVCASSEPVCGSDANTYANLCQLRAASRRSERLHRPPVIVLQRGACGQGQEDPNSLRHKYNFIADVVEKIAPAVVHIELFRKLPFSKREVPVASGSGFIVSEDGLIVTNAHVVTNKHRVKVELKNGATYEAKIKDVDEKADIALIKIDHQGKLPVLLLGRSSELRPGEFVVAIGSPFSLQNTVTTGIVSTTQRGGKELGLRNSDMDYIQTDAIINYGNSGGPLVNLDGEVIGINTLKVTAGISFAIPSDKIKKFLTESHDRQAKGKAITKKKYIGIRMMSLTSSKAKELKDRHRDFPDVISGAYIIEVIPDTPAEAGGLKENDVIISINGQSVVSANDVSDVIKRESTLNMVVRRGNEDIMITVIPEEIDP
PRMT1 inh: PRMT1 methyltransferase inhibitors, primary screen, biochemical, fluorescence polarization; recombinant PRMT1, activity-based probe fluorescence polarization; hit rate 1.3% among 370,000; AID 652257, 2013; Protein arginine N-methyltransferase 1 (Homo sapiens), Q99873; inhibition, % at 2.79 µM;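 active = inhibition above about 21% made by adding two undisclosed values, limit read from the data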
SIAE inh: human SIAE inhibitors, primary screen, biochemical, fluorescence polarization, FP-Rh probe, 1536-well HTS | inhibition, % at 9.66 µM | hit rate 0.69% among 370,000 | AID 1053197, 2014 | SIAE FP-Rh probe binding;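 active = inhibition above a cutoff: mean of compounds within the control limits plus 3 SD of those, cut at about 17% in these data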
mABHD4 FP: ABHD4 inhibitors, primary screen, biochemical, fluorescence polarization, mouse; purified mABHD4, FP-Rh probe fluorescence polarization; inhibition, % at 8.92 µM; hit rate 0.54% among 370,000; AID 720543, 2013;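 active = inhibition exceeding the mean over every tested compound plus 3 SD, cut at about 30% in these data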
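Doses – 8.92 µM, single dose · Material – wild-type mouse ABHD4 protein · Replication – single well per compound (singlicate) · Measure – percent inhibition of probe binding, normalized to plate controls · Schedule – 45 min compound pre-incubation plus 60 min probe step, 25 °C · Detection – fluorescence polarization with parallel and perpendicular emission, 525/598 nm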
TCR-CD3 inh: inhibitors of human TCR-CD3 interaction, primary screen, biochemical, fluorescence, TAMRA-labeled TCR probe; T-cell receptor (TCR); inhibition, % at 9.4 µM; hit rate 0.37% among 360,000; AID 651800, 2012;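 note: recombinant mutant TCR 2C K166C tagged with TAMRA read by polarization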
HTRA1 inh conf: HTRA1 protease inhibitors, retest, confirmation, biochemical, fluorescence polarization; recombinant HTRA1, FP-rhodamine activity-based probe; AID 540248, 2011; shares compounds with HTRA1 inhibitor; hit rate 66% among 1,600; inhibition, % at 5.96 µM;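 active = mean inhibition over three repeats above a set limit taken from the earlier primary screen, cut at about 37% in these data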;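 note: inhibitors block probe binding so polarization drops and inhibition rises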
BSA probe FL: compounds interfering with TAMRA-BSA probe, counter-screen for TCR-CD3 interaction inhibitor project, biochemical, fluorescence, TAMRA-labeled BSA | hit rate 10% among 1,200 | TAMRA-labeled BSA probe fluorescence counterscreen | shares compounds with TCR-CD3 inh | inhibition, % at 9.4 µM; in the data active = inhibition above about 23%
TCR-CD3 inh conf: TCR-CD3 interaction inhibitors, retest, confirmation, biochemical, fluorescence, TAMRA-labeled TCR probe; shares compounds with TCR-CD3 inh; TAMRA-labeled TCR probe fluorescence binding assay; inhibition, % at 9.4 µM; hit rate 48% among 1,200; AID 652036, 2013
rCAG binder conf: small molecules binding CAG repeat RNA – biochemical, fluorescence, confirmation. hit rate 70% among 4,300. shares compounds with rCAG binder. AID 652065, 2013. inhibition, % at 3 µM. r(CAG) RNA repeat, TO-PRO-1 dye displacement fluorescence;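 active = inhibition above a per-plate cutoff, the mean inhibition of sample wells plus 3 SD, cut at about 35% in these data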;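 note: loss of TO-PRO-1 fluorescence as compound displaces dye from 1x1 AA loop RNA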
dCAG dye counter: displacement of TO-PRO-1 from CAG DNA duplex, counter-screen for rCAG RNA repeat binder project, biochemical, fluorescence, TO-PRO-1 dye, d(CAG) DNA oligo. shares compounds with rCAG binder. d(CAG) DNA oligo TO-PRO-1 dye displacement. inhibition, % at 3 µM. hit rate 94% among 4,300;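 active = inhibition above its plate's cutoff, the mean test-well inhibition plus 3 SD, cut at about 4.8% in these data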;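 note: hits displace the dye from DNA and so lower well fluorescence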
PRMT1 inh conf: PRMT1 methyltransferase inhibitors, confirmation, biochemical, fluorescence polarization, triplicate | shares compounds with PRMT1 inh | recombinant His-PRMT1, activity-based probe fluorescence polarization | inhibition, % at 2.79 µM | hit rate 42% among 3,300;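 active = mean inhibition across replicates above the hit cutoff derived for the earlier primary screen, cut at about 22% in these data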
ABHD4 confirm: ABHD4 inhibitors, retest, confirmation, biochemical, fluorescence polarization, mouse. hit rate 55% among 1,800. purified mABHD4, FP-Rh probe fluorescence polarization. shares compounds with mABHD4 FP. AID 720658, 2013. inhibition, % at 8.92 µM;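 active = mean inhibition across replicates above the hit cutoff set in the primary screen, cut at about 30% in these data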
SIAE confirm: human SIAE inhibitors, retest, confirmation, biochemical, fluorescence polarization, FP-Rh probe, triplicate | shares compounds with SIAE inh | AID 1117263, 2014 | hit rate 13% among 2,300 | inhibition, % at 9.66 µM | SIAE FP-Rh activity-based probe;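 active = mean inhibition of the replicates above the hit cutoff set in the primary screen, cut at about 17% in these data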;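 note: inhibitors lower polarization as more probe stays unbound to SIAE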
Of the large screens only hits and unclear results are named; the others gave an inactive call (follow-up assays come after a bar, where shown). Cut-off read from the data, not from the text of the source, unless noted: active = inhibition above about 19%; inactive = the rest.

O=C1c2cccc3c(O)ccc(c23)C(=O)N1Cc1ccccc1	HTRA1 inhibitor 66.3, PRMT1 inh 173.7, SIAE inh 42.4, mABHD4 FP 75.4, TCR-CD3 inh 59.0 | HTRA1 inh conf 45.9 | BSA probe FL 74.5 | TCR-CD3 inh conf 57.1 | ABHD4 confirm 79.6 | SIAE confirm 49.2
CCOC(=O)C1CCCN(S(=O)(=O)c2ccc3c(c2)NC(=O)CO3)C1 (stereo not drawn)	none
COc1cccc2c1C(=O)c1c(O)c3c(c(O)c1C2=O)CC(O)(C(C)=O)CC3OC1CC(N(C)C)C(O)C(C)O1 (stereo not drawn)	HTRA1 inhibitor 68.5, PRMT1 inh 193.2, SIAE inh 63.8, mABHD4 FP 71.9, TCR-CD3 inh 156.5 | HTRA1 inh conf 68.3 | BSA probe FL 176.0 | TCR-CD3 inh conf 144.8 | PRMT1 inh conf 154.1 | ABHD4 confirm 60.5 | SIAE confirm 54.4
CCOc1ccccc1OCCCC(=O)Nc1nc2ccccc2[nH]1	none
CCCC/C=C1/[C@@H](CC)N(Cc2ccc(OC)cc2OC)C2=N[C@H](c3ccccc3)CC(=O)N21	none (no result: rCAG binder, HTRA1 inhibitor, TCR-CD3 inh)
Oc1ccc(Cl)cc1CNc1cccc2cccnc12	HTRA1 inhibitor 49, SIAE inh 20, mABHD4 FP 36 | HTRA1 inh conf inactive | ABHD4 confirm inactive | SIAE confirm inactive
Cc1ccc(-n2c(SCC(=O)Nc3ccc(Oc4ccccc4)cc3)nnc2-c2cccc(C)c2)cc1	none (no result: HTRA1 inhibitor, TCR-CD3 inh)
CCOC(=O)c1cc(N2CCCCC2)nc2ccccc12	none
O=c1c2ccccc2n(Cc2ccccc2)n1[C@@H](Cc1ccccc1)Cn1cc(-c2ccc(-c3ccccc3)cc2)nn1	none (no result: HTRA1 inhibitor, TCR-CD3 inh)
Oc1ccc(-c2csc(Nc3cccc4ccccc34)n2)cc1O	rCAG binder 53.9, HTRA1 inhibitor 70.7, SIAE inh 25.5 | HTRA1 inh conf 71.4 | rCAG binder conf 54.9 | dCAG dye counter 33.7 | SIAE confirm inactive
COc1ccc(C(=O)C2CCN(c3ncnc4sccc34)CC2)cc1	none (no result: rCAG binder, HTRA1 inhibitor, TCR-CD3 inh)
NC(=S)N/N=C/c1ccc(-c2cccc([N+](=O)[O-])c2)o1	none
Nc1ccc(N2CCN(CCCCN3C(=O)C4CCCN4C3=O)CC2)cc1 (stereo not drawn)	HTRA1 inhibitor 38.2, SIAE inh 31.1, mABHD4 FP 80.6 | HTRA1 inh conf inactive | ABHD4 confirm inactive | SIAE confirm inactive
O=C(NNc1c2ccccc2nc2ccccc12)c1ccccc1O	HTRA1 inhibitor 51, SIAE inh 19 | HTRA1 inh conf 39 | SIAE confirm 18
Oc1cccc(C=Nc2cccc3ccccc23)c1O	HTRA1 inhibitor 70.9, PRMT1 inh 38.3, SIAE inh 20.2, mABHD4 FP 52.6 | HTRA1 inh conf 52.9 | SIAE confirm inactive
O=C(COC(=O)c1c2c(nc3ccccc13)/C(=C\c1ccco1)CC2)NC1CCCC1	rCAG binder 60, HTRA1 inhibitor 58, PRMT1 inh 28, SIAE inh 23, mABHD4 FP 63 | HTRA1 inh conf inactive | rCAG binder conf 59 | dCAG dye counter 33 | PRMT1 inh conf inactive | ABHD4 confirm 32 | SIAE confirm inactive
CCOc1cc(N2CCOCC2)c(OCC)cc1NC(C)C(=O)N1CCN(CC)CC1 (stereo not drawn)	HTRA1 inhibitor 40.5, SIAE inh 27.2, mABHD4 FP 41.3, TCR-CD3 inh 30.7 | HTRA1 inh conf inactive | BSA probe FL inactive | TCR-CD3 inh conf inactive | SIAE confirm inactive
COC(=O)[C@H](CC(C)C)N1Cc2nnn(CC3CCCCC3)c2-c2ccccc2S1(=O)=O	none (no result: HTRA1 inhibitor, TCR-CD3 inh)
CCn1c(SCC(=O)NN=Cc2cc(OC)ccc2OC)nnc1-c1ccc(OC)cc1	none (no result: HTRA1 inhibitor, TCR-CD3 inh)
CCCCN1CC(=O)N2[C@H](C[C@@]3(n4ccc5ccccc54)c4ccccc4N(S(=O)(=O)c4ccccc4)[C@@H]23)C1=O	none (no result: HTRA1 inhibitor, TCR-CD3 inh)
N#C/C(=C/c1ccc(O)c(O)c1)c1nc2ccccc2[nH]1	HTRA1 inhibitor 65, PRMT1 inh 42, SIAE inh 29, mABHD4 FP 58, TCR-CD3 inh 36 | HTRA1 inh conf 94 | BSA probe FL inactive | TCR-CD3 inh conf 48 | PRMT1 inh conf 37 | ABHD4 confirm 65 | SIAE confirm 51
Oc1c(Br)cc(Br)cc1CNc1cccc2cccnc12	HTRA1 inhibitor 70, SIAE inh 32, mABHD4 FP 56 | HTRA1 inh conf inactive | ABHD4 confirm inactive | SIAE confirm inactive
COc1cccc(Nc2nc(-c3sc(C)nc3C)cs2)c1	none
Cc1ccc([N+](=O)[O-])cc1-c1[nH]c(-c2ccc(O)c(O)c2)nc1-c1ccccc1	rCAG binder 35, HTRA1 inhibitor 69, SIAE inh 34 | HTRA1 inh conf 85 | rCAG binder conf 37 | dCAG dye counter 19 | SIAE confirm inactive

High-throughput results as filed in PubChem.
